For 37 sequences, folding enthalpy and Tm results are on record in the array DNA melting data of Ke et al. (doi:10.1101/2024.01.08.574731).

A short description of data set [1]: folding enthalpy; higher = less favourable; fluorescence melt of hairpins on a sequencing array, two-state fit. To be noted: sodium 0.088 M. In outline: (§1)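 Folding enthalpy and melting temperature were estimated with bootstrapped two-state fits and combined across four replicates by inverse-variance weighting, with fitted temperatures raised by 9.35 °C to match UV melts. The data were Cy3 fluorescence of library hairpins, with annealed Cy3 and quencher oligos, on a sequenced MiSeq flow cell in 50 mM Na-HEPES pH 8.0, 25 mM NaCl, imaged in 2.5 °C steps up to 60 °C and normalised to pre-quench Cy3 and control constructs.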

Data set [2] can be described thus: melting temperature; fluorescence melt of hairpins on a sequencing array, two-state fit, raised by 9.35 °C to match UV melts. Particulars: sodium 0.088 M. In outline: as §1

Regarding GTGTAGCGAAAGCTGCAC (((.(((....))).))), the folding enthalpy in data set [1] was -36.6 kcal/mol. Also, the Tm in data set [2] was 63.9 °C.
The like results for GTGTAGGGAAACCTACGC (.(((((....))))).) were, in that order, -17.9 kcal/mol and 50 °C.
On to GTGTATGGAAACATACGC (.(((((....))))).), for which the folding enthalpy in data set [1] was -20.1 kcal/mol. Further, the Tm in data set [2] was found to be 48.5 °C.
The like results for GTGTATGGAAACATATGC (..((((....))))..) were, in that order, -24.1 kcal/mol and 30.7 °C.
The corresponding values for GTGTCACGAAAGTGCCAC (((.(((....))).))) are -51.5 kcal/mol and 52.2 °C.
The corresponding values for GTGTCAGGAAACTAACAC ((((.((....)).)))) are -20.3 kcal/mol and 33.5 °C.
In the case of GTGTCAGGAAACTGACGC (.(((((....))))).), in data set [1], the folding enthalpy was -40.5 kcal/mol. Besides, the Tm in data set [2] is 55.4 °C.
On to GTGTCAGGAAACTGATAC ((.((((....)))).)), for which, in data set [1], the folding enthalpy was -29.4 kcal/mol. Besides, the Tm in data set [2] was 45.8 °C.
The like results for GTGTCAGGAAACTGATGC (..((((....))))..) were, in that order, -21.1 kcal/mol and 38.3 °C.
With GTGTCAGGAAACTGGTAC ((..(((....)))..)), in data set [1], the folding enthalpy is -17.6 kcal/mol. In addition, the Tm in data set [2] was 31.8 °C.
On to GTGTCCGAAAGGACCCAC ((((((....)))..))), for which the folding enthalpy in data set [1] is -8.57 kcal/mol. Further, in data set [2], the Tm worked out at 38.5 °C.
Consider GTGTCCGGAAACAGACAC (((((.(....).))))), for which, in data set [1], the folding enthalpy was -30.1 kcal/mol. The Tm in data set [2] is 44.9 °C.
Take GTGTCCGGAAACGGGCAC (((.(((....))).))): the folding enthalpy in data set [1] was -32.4 kcal/mol. For the same sequence, in data set [2], the Tm was found to be 62.4 °C.
GTGTCCTCGAAAGAGCAC (((..(((....)))))): the folding enthalpy in data set [1] was -14.5 kcal/mol. Moreover, the Tm in data set [2] came out at 36 °C.
In the case of GTGTCGGGAAACCAACAC ((((.((....)).)))), in data set [1], the folding enthalpy was -33.7 kcal/mol. Also, the Tm in data set [2] was 42.9 °C.
Turning to GTGTCGGGAAACCGACGC (.(((((....))))).), the folding enthalpy in data set [1] was -19.8 kcal/mol. In addition, the Tm in data set [2] turned out to be 60.5 °C.
Consider GTGTCGGGAAACCGGTAC ((..(((....)))..)), for which the folding enthalpy in data set [1] is -22.7 kcal/mol. For the same sequence, the Tm in data set [2] was determined as 37.6 °C.
The corresponding values for GTGTCGGGAAACTGGCAC (((.(.(....).).))) are -29.2 kcal/mol and 45.9 °C.
The like results for GTGTCTCGAAAGAGTCAC (((.(((....))).))) were, in that order, -39.3 kcal/mol and 49.4 °C.
Take GTGTCTGGAAACAGATAC ((.((((....)))).)): in data set [1], the folding enthalpy was -37.9 kcal/mol. In addition, the Tm in data set [2] turned out to be 46.1 °C.
The like results for GTGTGACGAAAGTCCAC (((.(((....)))))) were, in that order, -40.2 kcal/mol and 52.3 °C.
For GTGTGAGGAAACTCACAC (((((((....))))))), the folding enthalpy in data set [1] is -49.1 kcal/mol. Besides, in data set [2], the Tm is 63.4 °C.
The like results for GTGTGATCGAAAGATCAC (((..(((....)))))) were, in that order, -14 kcal/mol and 66.7 °C.
For the sequence GTGTGCCGAAAGGCCAC (((.(((....)))))), the folding enthalpy in data set [1] is -20.6 kcal/mol. Besides, in data set [2], the Tm was 63.8 °C.
The like results for GTGTGCGAAAGCAACCAC ((((((....)))..))) were, in that order, -14.3 kcal/mol and 38.8 °C.
For GTGTGCGAAAGCAGCCAC ((((((....)))..))), the folding enthalpy in data set [1] is -13.4 kcal/mol. Moreover, the Tm in data set [2] amounted to 36.1 °C.
The corresponding values for GTGTGCGAAAGCATCCAC ((((((....)))..))) are -11 kcal/mol and 33.9 °C.
The like results for GTGTGCGGAAACGCGTAC ((..(((....)))..)) were, in that order, -16.3 kcal/mol and 43.7 °C.
As to GTGTGCGGAAACGTACAC ((((.((....)).)))), in data set [1], the folding enthalpy was -40.2 kcal/mol. Further, the Tm in data set [2] was 56.2 °C.
The like results for GTGTGCGGAAACGTACGC (.((.((....)).)).) were, in that order, -27.3 kcal/mol and 48 °C.
The like results for GTGTGGCGAAAGCCCAC (((.(((....)))))) were, in that order, -18.6 kcal/mol and 63 °C.
The like results for GTGTGGGGAAACCCGTAC ((..(((....)))..)) were, in that order, -20.8 kcal/mol and 33.5 °C.
For the sequence GTGTGGGGAAACTCACAC (((((.(....).))))), the folding enthalpy in data set [1] was -36.3 kcal/mol. The Tm in data set [2] turned out to be 52.3 °C.
On to GTGTGGGGAAACTCACGC (.(((.(....).))).), for which the folding enthalpy in data set [1] is -28 kcal/mol. The Tm in data set [2] was 44.7 °C.
The like results for GTGTGGGGAAACTCGCAC (((.(.(....).).))) were, in that order, -29.9 kcal/mol and 42.8 °C.
The like results for GTGTGTCGAAAGACCAC (((.(((....)))))) were, in that order, -28.9 kcal/mol and 54.5 °C.
As for GTGTTACGAAAGTACAC (((.(((....)))))), in data set [1], the folding enthalpy is -27 kcal/mol. The Tm in data set [2] was determined as 47.9 °C.
